In ChEMBL document CHEMBL4808214, “Structure-activity relationship studies in substituted sulfamoyl benzamidothiazoles that prolong NF-κB activation” (Bioorg Med Chem, 2021) one finds Activity data, which are given here for 46 molecules.

Molecules are shown by their SMILES. The source made the active and inactive calls. The calls are words filed in the database; no cut-off is given here.

Series [1] relates to THP-1. Briefly: Cytotoxicity against human THP-1 cells assessed as cell viability at 5 uM measured after 18 hrs by MTT assay relative to control. It is filed as cell-based. The note with it: thp-1, 18 h. In short, it runs like this:
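THP-1 cells were plated at 10^5/well in RPMI with 10% FBS and penicillin/streptomycin, then given compound at 5 μM final (0.5% DMSO) for 18 h. MTT at 0.5 mg/mL was added for 4–6 h, followed by SDS/HCl lysis buffer overnight. Absorbance was read at 570 nm against a 650 nm reference. Viability was normalized to DMSO as 100%.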
In general terms: Tetrazolium assays rely on reduction of a dye to a coloured formazan, in cell work by metabolically active cells.

Series [2] addresses T1, Nuclear factor NF-kappa-B complex (Homo sapiens) (UniProt Q00653+P19838+Q04206). Briefly: Activation of NF-kappaB in human THP1-Blue NF-kappaB cells co-expressing NFkappaB-inducible SEAP assessed as increase in SEAP activity at 5 uM measured after 20 hrs by quanti-blue based colorimetric assay relative to control. In kind it is cell-based. The following applies: filed as activator. Put shortly: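 THP1-Blue NF-κB reporter cells plated at 10^5/well in RPMI with 10% FBS, penicillin/streptomycin and Normocin. Compound added at 5 μM final (0.5% DMSO), then incubated 20 h. Secreted SEAP in the supernatant was read colorimetrically with QuantiBlue at 630 nm. Two-point normalization set vehicle (0.5% DMSO) as 100% and a reference activator as 200%.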

For series [3], the species on record is Mus musculus. Briefly: Co-adjuvanticity in MPLA/OVA-immunized BALB/c mouse assessed as increase in ovalbumin specific IgG production at 50 nmol treated on day 0 and 21 measured after 28 days by ELISA. In kind it is functional, organism-based. The note with it: time 28.0 day. In short, it runs like this:
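BALB/c mice aged 7–9 weeks, n=5 per group, were injected into the gastrocnemius muscle on days 0 and 21. Mice were bled on day 28 and OVA-specific IgG titers measured by ELISA. Groups were compared with one-way ANOVA and Dunnett's post hoc test.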
A general note: In an ELISA, binding on a coated surface is turned into a signal by an enzyme label.

In series [4] the test system is BMDC. Briefly: Activation of NF-kappaB in mouse BMDC cells assessed as enhanced IL-12 production in the presence of LPS at 5 uM measured by ELISA relative to control. In kind it is cell-based. The note with it: filed as activator. Put shortly:
(§1)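 THP-1 cells and BMDCs from the femurs and tibias of C57BL/6 mice were treated overnight with compound (5 μM) or vehicle (0.5% DMSO), with or without LPS at 1 ng/mL. Secreted IL-8 (THP-1) and IL-12 (BMDC) in the supernatant were measured by ELISA.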

The target in series [5] is T1, Nuclear factor NF-kappa-B complex (Homo sapiens). Nature of the series: Activation of NF-kappaB in human THP-1 cells assessed as increase in IL-8 production in the presence of LPS at 5 uM measured by ELISA relative to control. In kind it is cell-based. The note with it: filed as activator. In short, it runs like this:
as §1

Series [6] deals with BMDC. Nature of the series: Activation of NF-kappaB in mouse BMDC cells assessed as enhanced IL-12 production at 5 uM measured by ELISA relative to control. In kind it is cell-based. Put shortly:
as §1

T1 sequence (P19838 whole entry, looked up): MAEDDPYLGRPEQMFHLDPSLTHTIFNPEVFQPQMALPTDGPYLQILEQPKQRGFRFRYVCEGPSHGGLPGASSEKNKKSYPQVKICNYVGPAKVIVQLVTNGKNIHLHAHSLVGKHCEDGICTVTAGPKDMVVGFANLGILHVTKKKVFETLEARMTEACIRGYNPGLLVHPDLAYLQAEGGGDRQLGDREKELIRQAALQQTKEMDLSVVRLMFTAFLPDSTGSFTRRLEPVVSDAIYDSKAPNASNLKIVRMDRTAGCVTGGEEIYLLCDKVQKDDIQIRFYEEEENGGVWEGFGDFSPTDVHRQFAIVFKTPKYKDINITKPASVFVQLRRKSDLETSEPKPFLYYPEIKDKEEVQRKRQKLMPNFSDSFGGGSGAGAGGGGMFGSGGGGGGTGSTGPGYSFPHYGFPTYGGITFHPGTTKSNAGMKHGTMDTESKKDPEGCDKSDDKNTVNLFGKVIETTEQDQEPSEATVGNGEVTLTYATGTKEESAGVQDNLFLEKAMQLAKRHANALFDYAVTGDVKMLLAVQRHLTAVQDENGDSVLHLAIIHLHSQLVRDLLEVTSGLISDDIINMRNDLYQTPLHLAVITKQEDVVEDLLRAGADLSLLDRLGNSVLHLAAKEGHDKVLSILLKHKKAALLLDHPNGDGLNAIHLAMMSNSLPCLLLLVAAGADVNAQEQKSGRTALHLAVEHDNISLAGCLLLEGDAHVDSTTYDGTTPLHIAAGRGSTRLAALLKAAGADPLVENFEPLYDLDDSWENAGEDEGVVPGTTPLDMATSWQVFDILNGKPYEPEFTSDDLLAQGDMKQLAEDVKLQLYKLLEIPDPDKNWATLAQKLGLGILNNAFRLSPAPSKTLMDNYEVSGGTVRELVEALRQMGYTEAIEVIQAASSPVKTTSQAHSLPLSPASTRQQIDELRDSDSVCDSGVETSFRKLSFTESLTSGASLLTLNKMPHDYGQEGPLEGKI
T1 sequence (Q00653 whole entry, looked up): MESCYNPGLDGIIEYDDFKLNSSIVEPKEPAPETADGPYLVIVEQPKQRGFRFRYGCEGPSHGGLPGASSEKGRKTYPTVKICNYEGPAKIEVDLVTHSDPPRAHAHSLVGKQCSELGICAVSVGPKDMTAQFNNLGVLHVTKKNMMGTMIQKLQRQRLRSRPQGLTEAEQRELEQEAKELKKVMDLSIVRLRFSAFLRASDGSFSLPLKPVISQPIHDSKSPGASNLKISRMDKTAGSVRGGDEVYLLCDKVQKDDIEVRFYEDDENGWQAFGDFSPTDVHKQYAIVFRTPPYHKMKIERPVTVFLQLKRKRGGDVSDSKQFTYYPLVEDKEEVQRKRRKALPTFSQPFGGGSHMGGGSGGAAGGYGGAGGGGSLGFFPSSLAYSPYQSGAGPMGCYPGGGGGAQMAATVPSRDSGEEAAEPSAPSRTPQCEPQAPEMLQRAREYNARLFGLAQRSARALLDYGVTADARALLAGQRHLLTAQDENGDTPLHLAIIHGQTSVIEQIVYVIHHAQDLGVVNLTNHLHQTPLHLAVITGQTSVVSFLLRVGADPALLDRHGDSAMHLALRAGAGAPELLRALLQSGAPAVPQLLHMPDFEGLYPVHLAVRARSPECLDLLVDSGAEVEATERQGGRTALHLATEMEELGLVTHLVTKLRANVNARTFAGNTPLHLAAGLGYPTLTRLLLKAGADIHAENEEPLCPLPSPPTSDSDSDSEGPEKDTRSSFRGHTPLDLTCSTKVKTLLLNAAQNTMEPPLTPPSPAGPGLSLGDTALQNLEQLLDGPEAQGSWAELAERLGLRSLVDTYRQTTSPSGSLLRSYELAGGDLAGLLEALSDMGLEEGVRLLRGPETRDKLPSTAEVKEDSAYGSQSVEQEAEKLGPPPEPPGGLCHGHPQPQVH
T1 sequence (Q04206 whole entry, looked up): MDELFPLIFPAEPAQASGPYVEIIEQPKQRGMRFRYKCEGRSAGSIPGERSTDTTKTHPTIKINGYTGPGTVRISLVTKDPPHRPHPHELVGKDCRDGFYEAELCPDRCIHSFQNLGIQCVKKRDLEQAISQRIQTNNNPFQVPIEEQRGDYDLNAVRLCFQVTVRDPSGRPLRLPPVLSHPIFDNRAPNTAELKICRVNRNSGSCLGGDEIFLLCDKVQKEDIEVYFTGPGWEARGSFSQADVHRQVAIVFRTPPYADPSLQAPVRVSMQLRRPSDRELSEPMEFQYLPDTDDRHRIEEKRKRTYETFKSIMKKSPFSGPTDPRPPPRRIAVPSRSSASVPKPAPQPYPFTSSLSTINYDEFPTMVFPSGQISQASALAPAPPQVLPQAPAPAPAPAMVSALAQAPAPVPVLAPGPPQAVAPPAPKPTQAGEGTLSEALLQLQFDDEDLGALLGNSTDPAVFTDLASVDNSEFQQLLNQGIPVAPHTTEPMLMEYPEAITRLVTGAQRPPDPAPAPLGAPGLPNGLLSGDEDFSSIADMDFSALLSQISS

Consider `CCOC1CCN(S(=O)(=O)c2ccc(C(=O)Nc3nc(-c4cc(C)ccc4C)cs3)cc2)CC1`, for which the Activity in series [1] was found to be 117%; in series [2] it was 201%.

For the molecule `CCCC#Cc1sc(NC(=O)c2ccc(S(=O)(=O)N3CCCCC3)cc2)nc1-c1cc(C)ccc1C`, the Activity was determined as 106% in series [1] and 393% in series [2]. The outcome in series [3], in series [4] and in series [5] was Active. For the same molecule, the result in series [6] was inactive.

As to `CCCC1CCN(S(=O)(=O)c2ccc(C(=O)Nc3nc(-c4cc(C)ccc4C)cs3)cc2)CC1`, the values for the Activity in series [1] and in series [2] were 111% and 517%, respectively. Also, the outcome in series [3], in series [4] and in series [5] was Active. The outcome in series [6] was inactive.

For `CC(C)(C)c1csc(NC(=O)c2ccc(S(=O)(=O)N3CCCCC3)cc2)n1`, the Activity in series [1] was 113%; in series [2] it was 99%.

`Cc1ccc(C)c(-c2csc(NC(=O)c3ccc(S(=O)(=O)N4CCCCC4)c([N+](=O)[O-])c3)n2)c1`: the Activity was 93% in series [1] and 115% in series [2].

With `Cc1ccc(C)c(-c2csc(NC(=O)c3ccc(S(=O)(=O)N4CCCCC4)c(Br)c3)n2)c1`, the Activity in series [1] is 90%; in series [2], 209%.

Turning to `Cc1ccc(C)c(-c2csc(NC(=O)c3ccc(S(=O)(=O)N4CCCCC4)s3)n2)c1`, the Activity in series [1] was found to be 97%; in series [2] it was 103%.

On to `CCCC#Cc1sc(NC(=O)c2ccc(S(=O)(=O)N3CCC(CCC)CC3)cc2)nc1-c1cc(C)ccc1Br`, for which the Activity is 97% in series [1] and 111% in series [2].

`Cc1ccc(-c2csc(NC(=O)c3ccc(S(=O)(=O)N4CCCCC4)cc3)n2)c(C)c1`: the Activity in series [1] came out at 102%; in series [2], 98%.

As for `Cc1ccc(C)c(-c2csc(NC(=O)c3ccc(C(=O)N4CCCCC4)cc3)n2)c1`, the Activity in series [1] amounted to 88%; in series [2] it was 99%.

Regarding `O=C(Nc1nc(-c2cccc3ccccc23)cs1)c1ccc(S(=O)(=O)N2CCCCC2)cc1`, the Activity in series [1] stood at 93%; in series [2], 198%.

With `CC(=O)N1CCN(S(=O)(=O)c2ccc(C(=O)Nc3nc(-c4cc(C)ccc4C)cs3)cc2)CC1`, the Activity in series [1] was 114%; in series [2], 101%.

Take `CCOc1sc(NC(=O)c2ccc(S(=O)(=O)N3CCCCC3)cc2)nc1-c1cc(C)ccc1C`: the Activity in series [1] is 104%; in series [2], 102%.

In the case of `Cc1ccc(C)c(-c2csc(NCc3ccc(S(=O)(=O)N4CCCCC4)cc3)n2)c1`, the Activity is 85% in series [1] and 99% in series [2].

For the molecule `CCCN(CCC)S(=O)(=O)c1ccc(C(=O)Nc2nc(-c3cc(C)ccc3C)cs2)cc1`, the Activity worked out at 96% in series [1] and 167% in series [2].

With `Cc1cccc(-c2csc(NC(=O)c3ccc(S(=O)(=O)N4CCCCC4)cc3)n2)c1C`, the Activity came to 103% in series [1] and 179% in series [2].

Take `Cc1ccc2c(c1)-c1nc(NC(=O)c3ccc(S(=O)(=O)N4CCCCC4)cc3)sc1C2`: the Activity in series [1] was 89%; in series [2], 109%.

As for `Cc1ccc(C)c(-c2csc(NC(=O)c3ccc(S(=O)(=O)N4CCCCC4)c(Cl)c3)n2)c1`, the Activity was found to be 88% in series [1] and 223% in series [2].

In the case of `Cc1ccc(C)c(-c2csc(NC(=O)c3ccc(S(=O)(=O)N4CCCCC4)cc3Br)n2)c1`, the Activity in series [1] came to 96%; in series [2], 120%.

For the molecule `Cc1ccc(Br)cc1-c1csc(NC(=O)c2ccc(S(=O)(=O)N3CCCCC3)cc2)n1`, the Activity in series [1] worked out at 91%; in series [2], 207%.

In the case of `Cc1ccc(C)c(-c2csc(NC(=O)c3ccc(S(=O)(=O)N4CCCCC4)cc3)n2)c1`, the Activity in series [1] was 103%; in series [2], 200%. Moreover, the result in series [4] and in series [5] was Active. In addition, the outcome in series [6] was inactive.

As to `Cc1ccc(C)c(-c2csc(NC(=O)c3ccc(S(=O)(=O)N4CCCCC4)c(N)c3)n2)c1`, the Activity in series [1] was determined as 92%; in series [2], 125%.

As to `CCCCCc1sc(NC(=O)c2ccc(S(=O)(=O)N3CCCCC3)cc2)nc1-c1cc(C)ccc1C`, the Activity in series [1] is 108%; in series [2], 117%.

With `Cc1ccc(C)c(-c2nc(NC(=O)c3ccc(S(=O)(=O)N4CCCCC4)cc3)sc2C)c1`, the Activity in series [1] stood at 97%; in series [2], 159%.

Consider `Cc1ccc(C)c(-c2csc(C(=O)Nc3ccc(S(=O)(=O)N4CCCCC4)cc3)n2)c1`, for which the Activity in series [1] stood at 91%; in series [2] it was 99%.

As to `Cc1ccc(C)c(-c2nc(NC(=O)c3ccc(S(=O)(=O)N4CCCCC4)cc3)sc2N2CCCCC2)c1`, the figures for the Activity in series [1] and in series [2] were 89% and 99%, respectively.

With `Cc1ccc(C)c(Cc2csc(NC(=O)c3ccc(S(=O)(=O)N4CCCCC4)cc3)n2)c1`, the Activity in series [1] turned out to be 100%; in series [2], 101%.

Turning to `Cc1ccc(C)c(-c2csc(N(C)C(=O)c3ccc(S(=O)(=O)N4CCCCC4)cc3)n2)c1`, the Activity in series [1] was determined as 97%; in series [2], 101%.

Take `Cc1ccc(C)c(-c2csc(NC(=O)c3ccc(S(=O)(=O)N4CCCCC4)cc3Cl)n2)c1`: the Activity came to 87% in series [1] and 127% in series [2].

Take `Cc1ccc(C)c(-c2c[nH]c(NC(=O)c3ccc(S(=O)(=O)N4CCCCC4)cc3)n2)c1`: the Activity in series [1] turned out to be 51%; in series [2], 99%.

Consider `CCCN(CC)S(=O)(=O)c1ccc(C(=O)Nc2nc(-c3cc(C)ccc3C)cs2)cc1`, for which the Activity in series [1] is 104%; in series [2] it was 183%.

On to `Cc1ccc(C)c(-c2csc(NC(=O)c3ccc(S(=O)(=O)N4CCN(C(=O)OC(C)(C)C)CC4)cc3)n2)c1`, for which the Activity in series [1] turned out to be 132%; in series [2], 101%.

Take `Cc1ccc(C)c(-c2nc(NC(=O)c3ccc(S(=O)(=O)N4CCCCC4)cc3)sc2Br)c1`: the Activity in series [1] was 84%; in series [2], 133%.

With `Cc1ccc2c(c1)-c1nc(NC(=O)c3ccc(S(=O)(=O)N4CCCCC4)cc3)sc1CC2`, the values for the Activity in series [1] and in series [2] were 95% and 114%, respectively.

In the case of `Cc1cc(C)cc(-c2csc(NC(=O)c3ccc(S(=O)(=O)N4CCCCC4)cc3)n2)c1`, the Activity in series [1] was 91%; in series [2], 97%.

For the molecule `Cc1ccc(Br)c(-c2csc(NC(=O)c3ccc(S(=O)(=O)N4CCCCC4)cc3)n2)c1`, the Activity turned out to be 98% in series [1] and 254% in series [2]. Also, the outcome in series [4] and in series [5] was Active. The outcome in series [6] was inactive.

Consider `CCc1sc(NC(=O)c2ccc(S(=O)(=O)N3CCCCC3)cc2)nc1-c1cc(C)ccc1C`, for which the Activity is 104% in series [1] and 179% in series [2].

With `CCCCc1sc(NC(=O)c2ccc(S(=O)(=O)N3CCCCC3)cc2)nc1-c1cc(C)ccc1C`, the Activity came to 129% in series [1] and 109% in series [2].

As for `CCN(CC)c1sc(NC(=O)c2ccc(S(=O)(=O)N3CCCCC3)cc2)nc1-c1cc(C)ccc1C`, the Activity in series [1] is 94%; in series [2], 99%.

In the case of `CCCC1CCN(S(=O)(=O)c2ccc(C(=O)Nc3nc(-c4cc(C)ccc4Br)cs3)cc2)CC1`, the Activity in series [1] was determined as 97%; in series [2], 191%.

In the case of `Cc1ccc(C)c(-c2csc(NC(=O)c3ccc(S(=O)(=O)N4CCCCC4)cn3)n2)c1`, the Activity was 94% in series [1] and 99% in series [2].

`CCCC#Cc1sc(NC(=O)c2ccc(S(=O)(=O)N3CCC(CCC)CC3)cc2)nc1-c1cc(C)ccc1C`: the Activity worked out at 102% in series [1] and 112% in series [2].

In the case of `CCCC#Cc1sc(NC(=O)c2ccc(S(=O)(=O)N3CCCCC3)cc2)nc1-c1cc(C)ccc1Br`, the Activity in series [1] worked out at 95%; in series [2] it was 202%.

As to `C#Cc1sc(NC(=O)c2ccc(S(=O)(=O)N3CCCCC3)cc2)nc1-c1cc(C)ccc1C`, the Activity is 111% in series [1] and 118% in series [2].

Regarding `CCc1ccc(C)c(-c2csc(NC(=O)c3ccc(S(=O)(=O)N4CCCCC4)cc3)n2)c1`, the Activity in series [1] was 102%; in series [2] it was 203%.

In the case of `CC(C)(C)Cc1csc(NC(=O)c2ccc(S(=O)(=O)N3CCCCC3)cc2)n1`, the values for the Activity in series [1] and in series [2] were 116% and 101%, respectively.
